Usually IC50 stands for the concentration that gives 50% inhibition. A low value points to greater potency. The term EC50 denotes the concentration at which the effect is half-maximal. As usually defined, the inhibition is the drop in the measured response relative to a control, in per cent.

Structures are written as SMILES. Starred links: 1 amine or outer side, 2 acyl side, 3 side chain; linkers in the order of their positions; H or OH if unused. Positions of bridges follow the written chain, without caps; N, C: chain ends. Non-standard residues stand in square brackets, D forms with d. Residues, ends and D or L forms follow the SMILES beside them. ξ: configuration not given here. X7 = O=C([C@H](Cc1ccc(Cc2ccccc2)cc1)N[*:1])[*:2]; X4 = O=C([C@H](CC1CCC(C2CCCCC2)CC1)N[*:1])[*:2]; Oic(3aξ,7aξ) = O=C(O)[C@@H]1CC2CCCCC2N1; X3 = O=C([C@H]1CC2CCCCC2N1[*:1])[*:2]; Pip = O=C(O)[C@@H]1CCCCN1; Nle = CCCC[C@H](N)C(=O)O

Results on nine compounds are retold here after ChEMBL document CHEMBL1139880, “Potent and selective agonists of human melanocortin receptor 5: cyclic analogues of alpha-melanocyte-stimulating hormone” (J Med Chem, 2007).

In experiment [1] the target is T1, Melanocyte-stimulating hormone receptor (Homo sapiens, UniProt Q01726). The experiment can be described thus: Displacement of [125I]NDPalphaMSH from human cloned melanocortin receptor 1b expressed in CHO cells. Type of experiment: cell-based. (Loss of bound radioactivity is the signal in a displacement assay; it reports binding, not function.)
Target sequence in this assay (Q01726 whole entry): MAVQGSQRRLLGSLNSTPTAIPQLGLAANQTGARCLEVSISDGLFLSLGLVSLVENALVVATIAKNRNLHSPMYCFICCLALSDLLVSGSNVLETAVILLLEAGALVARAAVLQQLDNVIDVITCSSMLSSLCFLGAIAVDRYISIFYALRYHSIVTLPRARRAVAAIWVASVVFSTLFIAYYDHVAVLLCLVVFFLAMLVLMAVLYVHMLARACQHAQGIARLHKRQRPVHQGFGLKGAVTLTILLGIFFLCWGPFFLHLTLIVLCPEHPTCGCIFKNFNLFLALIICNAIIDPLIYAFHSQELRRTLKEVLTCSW
Experiment [2] addresses T2, Melanocortin receptor 3 (Homo sapiens, UniProt P41968). Briefly: Displacement of [125I]NDPalphaMSH from human cloned MC3R expressed in CHO cells. Type of experiment: cell-based.
The target of experiment [3] is T3, Melanocortin receptor 4 (Homo sapiens, UniProt P32245). The experiment can be described thus: Displacement of [125I]NDPalphaMSH from human cloned MC4R expressed in CHO cells. Type of experiment: cell-based.
T3 sequence (P32245 whole entry): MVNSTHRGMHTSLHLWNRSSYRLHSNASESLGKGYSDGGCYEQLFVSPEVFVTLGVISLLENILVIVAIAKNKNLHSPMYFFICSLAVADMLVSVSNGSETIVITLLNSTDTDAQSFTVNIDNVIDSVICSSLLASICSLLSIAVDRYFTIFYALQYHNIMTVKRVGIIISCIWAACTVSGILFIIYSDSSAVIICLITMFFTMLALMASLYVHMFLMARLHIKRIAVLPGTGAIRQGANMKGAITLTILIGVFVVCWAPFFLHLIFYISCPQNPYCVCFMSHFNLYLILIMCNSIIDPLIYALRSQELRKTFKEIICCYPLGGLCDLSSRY
Experiment [4] has as its target T4, Melanocortin receptor 5 (Homo sapiens, UniProt P33032). The experiment can be described thus: Agonist activity at human MC5R expressed in CHO cells assessed as cAMP accumulation. Type of experiment: functional, cell-based. (In general: Changes in cAMP serve as a functional read-out for many G protein-coupled receptors.)
For experiment [5], the target named is T1, Melanocyte-stimulating hormone receptor. Briefly: Agonist activity at human melanocortin receptor 1b expressed in CHO cells assessed as cAMP accumulation. Type of experiment: functional, cell-based. A digest of the protocol: (§1)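 Dissociated CHO cells were spun 5 min and resuspended in Earle's balanced salt solution with 10 mM HEPES pH 7.5, 5 mM MgCl2, 1 mM glutamine and 1 mg/mL BSA. They were incubated 40 min at room temperature with compound (0.003–5000 nM) plus 0.6 mM IBMX, then lysed with 0.1 M HCl. cAMP was measured by Flashplate cAMP assay.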
Target sequence in this assay (Q01726 whole entry): as the sequence (Q01726 whole entry) above

Experiment [6] concerns the target T4, Melanocortin receptor 5. Briefly: Displacement of [125I]NDPalphaMSH from human cloned MC5R expressed in CHO cells. Type of experiment: cell-based.
Experiment [7] concerns the target T2, Melanocortin receptor 3. The experiment can be described thus: Agonist activity at human MC3R expressed in CHO cells assessed as cAMP accumulation. Type of experiment: functional, cell-based. The procedure, abridged:
as §1

Experiment [8] deals with T1, Melanocyte-stimulating hormone receptor. The experiment can be described thus: Agonist activity at human melanocortin receptor 1b expressed in CHO cells assessed as cAMP accumulation relative to [125I]NDPalphaMSH. Type of experiment: functional, cell-based.
Target sequence in this assay (Q01726 whole entry, looked up): as the sequence (Q01726 whole entry) above
The target of experiment [9] is T3, Melanocortin receptor 4. Briefly: Agonist activity at human MC4R expressed in CHO cells assessed as cAMP accumulation at 1 uM relative to [125I]NDPalphaMSH. Type of experiment: functional, cell-based.
The target of experiment [10] is T2, Melanocortin receptor 3. Briefly: Agonist activity at human MC3R expressed in CHO cells assessed as cAMP accumulation at 1 uM relative to [125I]NDPalphaMSH. Type of experiment: functional, cell-based.
The species named for experiment [11] is Homo sapiens. Briefly: Selectivity for human cloned MC5R over human cloned MC1bR.
For experiment [12], the target named is T1, Melanocyte-stimulating hormone receptor. Briefly: Agonist activity at human melanocortin receptor 1b expressed in CHO cells assessed as cAMP accumulation at 1 uM relative to [125I]NDPalphaMSH. Type of experiment: functional, cell-based.
Target sequence in this assay (Q01726 whole entry, looked up): as the sequence (Q01726 whole entry) above
Experiment [13] concerns the target T3, Melanocortin receptor 4. Briefly: Inhibition of human cloned MC4R expressed in CHO cells at 2 uM relative to [125I]NDPalphaMSH. Type of experiment: cell-based.
Experiment [14] concerns the target Melanocortin receptor (M4 and M5) (Homo sapiens) (UniProt P32245+P33032). The experiment can be described thus: Selectivity for human cloned MC5R over human cloned MC4R. Type of experiment: protein assay.
The species named for experiment [15] is Homo sapiens. The experiment can be described thus: Selectivity for human cloned MC5R over human cloned MC3R.
The target of experiment [16] is T3, Melanocortin receptor 4. Briefly: Agonist activity at human MC4R expressed in CHO cells assessed as cAMP accumulation at […] relative to [125I]NDPalphaMSH. Type of experiment: functional, cell-based. Particulars: filed as partial agonist.

T4 sequence (P33032 whole entry): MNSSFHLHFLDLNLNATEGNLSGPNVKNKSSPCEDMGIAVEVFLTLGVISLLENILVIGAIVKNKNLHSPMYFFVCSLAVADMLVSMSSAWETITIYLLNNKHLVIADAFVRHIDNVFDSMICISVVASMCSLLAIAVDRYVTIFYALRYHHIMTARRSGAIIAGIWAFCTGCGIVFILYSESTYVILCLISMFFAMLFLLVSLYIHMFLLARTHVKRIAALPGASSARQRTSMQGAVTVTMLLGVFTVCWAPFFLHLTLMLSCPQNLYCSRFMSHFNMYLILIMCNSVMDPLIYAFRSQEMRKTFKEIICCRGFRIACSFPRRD
T2 sequence (P41968 whole entry): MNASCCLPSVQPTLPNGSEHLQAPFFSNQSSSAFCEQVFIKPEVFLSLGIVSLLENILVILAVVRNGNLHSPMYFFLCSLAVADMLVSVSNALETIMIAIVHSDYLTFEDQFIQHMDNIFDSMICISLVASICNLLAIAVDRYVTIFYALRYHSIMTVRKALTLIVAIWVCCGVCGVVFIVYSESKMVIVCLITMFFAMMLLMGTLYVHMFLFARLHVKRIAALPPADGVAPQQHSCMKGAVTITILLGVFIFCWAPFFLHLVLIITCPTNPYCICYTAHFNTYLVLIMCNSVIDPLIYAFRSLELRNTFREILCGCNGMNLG
Chain of Melanocortin receptor (M4 and M5) (Homo sapiens) (P32245 whole entry, looked up): as the sequence (P32245 whole entry) above
Chain of Melanocortin receptor (M4 and M5) (Homo sapiens) (P33032 whole entry, looked up): as the sequence (P33032 whole entry) above

Consider `CCCC[C@H](NC(C)=O)C(=O)N[C@H]1CC(=O)NCCCC[C@@H](C(N)=O)NC(=O)[C@H](Cc2c[nH]c3ccccc23)NC(=O)[C@@H]2CCCN2C(=O)[C@@H](Cc2ccc(Cl)cc2)NC(=O)[C@H](Cc2c[nH]cn2)NC1=O`, for which the IC50 in experiment [1] was 560 nM (antagonist); at Melanocortin receptor 3 [2], > 20000 nM; on Melanocortin receptor 4 [3] it was 4500 nM (antagonist); on Melanocortin receptor 5 [6], 1300 nM (antagonist). Moreover, the EC50 on Melanocortin receptor 5 [4] is 82 nM (agonist); in experiment [5], 63 nM (agonist); at Melanocortin receptor 3 [7], > 5000 nM.

As for `CCCC[C@H](NC(C)=O)C(=O)N[C@H]1CC(=O)NCCCC[C@@H](C(N)=O)NC(=O)[C@H](Cc2c[nH]c3ccccc23)NC(=O)[C@@H]2CCCCN2C(=O)[C@H](Cc2ccc(-c3ccccc3)cc2)NC(=O)[C@H](C(C)C)NC1=O`, the Activity in experiment [8] was 33%; at Melanocortin receptor 4 [9] (filed as agonist), 77%; on Melanocortin receptor 3 [10] it was 3%. For the same compound, the Ratio IC50 in the experiment listed under Homo sapiens [11] was found to be 670.

In the case of `CCCC[C@H](NC(C)=O)C(=O)N[C@H]1CC(=O)NCCCC[C@@H](C(N)=O)NC(=O)[C@H](Cc2c[nH]c3ccccc23)NC(=O)[C@@H]2CCCCN2C(=O)[C@H](CC2CCC(C3CCCCC3)CC2)NC(=O)[C@H]2CC3CCCCC3N2C1=O` (stereo partly drawn) (Ac-[Nle]D[X3][X4][Pip]WK-NH2; lactam 2-7), the Activity was 13% in experiment [12] and 39% on Melanocortin receptor 4 [9] (filed as partial agonist). For the same compound, the IC50 is 1300 nM (antagonist) in experiment [1] (cho), > 1000 nM on Melanocortin receptor 3 [2] (cho) and 700 nM (antagonist) on Melanocortin receptor 5 [6] (cho). The Ratio IC50 in the experiment listed under Homo sapiens [11] was 1.8. In addition, the EC50 at Melanocortin receptor 5 [4] (cho) and at Melanocortin receptor 3 [7] (cho) was > 500 nM throughout. The same compound yielded an inhibition at Melanocortin receptor 4 [13] of 25%.

On to `CCCC[C@H](NC(C)=O)C(=O)N[C@H]1CC(=O)NCCCC[C@@H](C(N)=O)NC(=O)[C@H](Cc2c[nH]c3ccccc23)NC(=O)[C@@H]2CCCCN2C(=O)[C@@H](Cc2ccc(-c3ccccc3)cc2)NC(=O)[C@@H]2CCCN2C1=O`, for which the IC50 in experiment [1] is 65 nM (antagonist); at Melanocortin receptor 3 [2], 270 nM (antagonist); on Melanocortin receptor 4 [3], 160 nM (antagonist); at Melanocortin receptor 5 [6] it was 0.15 nM (antagonist). Also, the EC50 at Melanocortin receptor 5 [4] is given as 0.031 nM (agonist); in experiment [5], 28 nM (agonist).

Turning to `CCCC[C@H](NC(C)=O)C(=O)N[C@H]1CC(=O)NCCCC[C@@H](C(N)=O)NC(=O)[C@H](Cc2c[nH]c3ccccc23)NC(=O)[C@@H]2CCCCN2C(=O)[C@H](Cc2ccc(-c3ccccc3)cc2)NC(=O)[C@H](Cc2c[nH]cn2)NC1=O`, the Ratio IC50 in experiment [14] was 790; in the experiment filed under Homo sapiens [11], 8; in the experiment listed under Homo sapiens [15], 1940. Also, at Melanocortin receptor 4 [16], the Activity is 41%.

With `CCCC[C@H](NC(C)=O)C(=O)N[C@H]1CC(=O)NCCCC[C@@H](C(N)=O)NC(=O)[C@H](Cc2c[nH]c3ccccc23)NC(=O)[C@@H]2CCCCN2C(=O)[C@H](Cc2ccc(-c3ccccc3)cc2)NC(=O)[C@H](c2ccccc2)NC1=O`, the Activity in experiment [12] was 16%; on Melanocortin receptor 4 [9] (filed as agonist), 72%; on Melanocortin receptor 3 [10] it was 0%.

On to `CCCC[C@H](NC(C)=O)C(=O)N[C@H]1CC(=O)NCCCC[C@@H](C(N)=O)NC(=O)[C@H](Cc2c[nH]c3ccccc23)NC(=O)[C@@H]2CCCN2C(=O)[C@@H](Cc2ccc(-c3ccccc3)cc2)NC(=O)[C@@H]2CCCN2C1=O`, for which the IC50 is 2100 nM (antagonist) in [1], 630 nM (antagonist) on Melanocortin receptor 3 [2], 1000 nM (antagonist) at Melanocortin receptor 4 [3] and 2.9 nM (antagonist) at Melanocortin receptor 5 [6]. In addition, the results for the EC50 (at Melanocortin receptor 5 [4]; in experiment [5]) were 1.6 nM (agonist) and 350 nM (agonist), respectively.

For `CCCC[C@H](NC(C)=O)C(=O)N[C@H]1CC(=O)NCCCC[C@@H](C(N)=O)NC(=O)[C@H](Cc2c[nH]c3ccccc23)NC(=O)[C@@H]2CCCN2C(=O)[C@@H](Cc2ccc(-c3ccccc3)cc2)NC(=O)[C@H](Cc2c[nH]cn2)NC1=O`, the concentration for half-maximal inhibition (IC50) in experiment [1] is 45 nM (antagonist); on Melanocortin receptor 3 [2], 1500 nM; at Melanocortin receptor 4 [3], 1200 nM (antagonist); on Melanocortin receptor 5 [6], 4.1 nM (antagonist). Also, the values for the EC50 (at Melanocortin receptor 5 [4]; in [5]; at Melanocortin receptor 3 [7]) were 2.5 nM (agonist), 5.3 nM (agonist) and 1400 nM (agonist), respectively.

Take `CCCC[C@H](NC(C)=O)C(=O)N[C@H]1CC(=O)NCCCC[C@@H](C(N)=O)NC(=O)[C@H](Cc2c[nH]c3ccccc23)NC(=O)[C@@H]2CCCCN2C(=O)[C@H](Cc2ccc(Cc3ccccc3)cc2)NC(=O)[C@@H]2CC3CCCCC3N2C1=O` (stereo partly drawn) (Ac-[Nle]D[Oic(3aξ,7aξ)][X7][Pip]WK-NH2; lactam 2-7): the Activity in [12] is 3%; at Melanocortin receptor 3 [10], 2%.
